Reference: ChEMBL document CHEMBL1140106, “Blocking estrogen signaling after the hormone: pyrimidine-core inhibitors of estrogen receptor-coactivator binding” (J Med Chem, 2008)

Tests used:
Estrogen receptor = biological target: T1, Estrogen receptor (Homo sapiens, UniProt P03372); assay: Binding affinity to ERalpha assessed as inhibition of fluorescein-labeled nuclear receptor domain of steroid receptor coactivator 3 by TR-FRET assay
T1 sequence (P03372 whole entry): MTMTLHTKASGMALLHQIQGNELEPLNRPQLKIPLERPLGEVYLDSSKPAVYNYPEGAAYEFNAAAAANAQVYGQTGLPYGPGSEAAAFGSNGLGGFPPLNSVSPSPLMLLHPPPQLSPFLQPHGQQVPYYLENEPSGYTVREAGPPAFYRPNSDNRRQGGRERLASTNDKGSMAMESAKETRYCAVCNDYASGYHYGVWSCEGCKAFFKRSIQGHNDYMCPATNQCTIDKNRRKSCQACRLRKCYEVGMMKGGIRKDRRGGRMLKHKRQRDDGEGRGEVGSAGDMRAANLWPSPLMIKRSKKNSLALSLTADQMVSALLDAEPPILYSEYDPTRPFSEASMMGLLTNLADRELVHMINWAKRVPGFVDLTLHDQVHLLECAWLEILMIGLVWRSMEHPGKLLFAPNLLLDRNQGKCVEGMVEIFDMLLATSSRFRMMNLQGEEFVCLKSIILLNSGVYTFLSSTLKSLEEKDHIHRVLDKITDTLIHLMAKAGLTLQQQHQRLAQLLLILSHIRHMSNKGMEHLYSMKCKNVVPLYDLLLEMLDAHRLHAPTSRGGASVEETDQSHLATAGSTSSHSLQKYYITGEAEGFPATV
Summary of the method: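 Fluorescein-SRC-3-NRD (50 nM) was then added for 1 h at room temperature in the dark. Buffer: 20 mM Tris pH 7.5, 0.01% NP40, 50 mM NaCl. SRC-1 Box II peptide served as positive control.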

Estrogen receptor beta = Estrogen receptor beta (Homo sapiens, UniProt Q92731); assay: Binding affinity to ERbeta assessed as inhibition of fluorescein-labeled nuclear receptor domain of steroid receptor coactivator 3 by TR-FRET assay
Estrogen receptor beta, sequence (Q92731 whole entry, the tested form may be a part): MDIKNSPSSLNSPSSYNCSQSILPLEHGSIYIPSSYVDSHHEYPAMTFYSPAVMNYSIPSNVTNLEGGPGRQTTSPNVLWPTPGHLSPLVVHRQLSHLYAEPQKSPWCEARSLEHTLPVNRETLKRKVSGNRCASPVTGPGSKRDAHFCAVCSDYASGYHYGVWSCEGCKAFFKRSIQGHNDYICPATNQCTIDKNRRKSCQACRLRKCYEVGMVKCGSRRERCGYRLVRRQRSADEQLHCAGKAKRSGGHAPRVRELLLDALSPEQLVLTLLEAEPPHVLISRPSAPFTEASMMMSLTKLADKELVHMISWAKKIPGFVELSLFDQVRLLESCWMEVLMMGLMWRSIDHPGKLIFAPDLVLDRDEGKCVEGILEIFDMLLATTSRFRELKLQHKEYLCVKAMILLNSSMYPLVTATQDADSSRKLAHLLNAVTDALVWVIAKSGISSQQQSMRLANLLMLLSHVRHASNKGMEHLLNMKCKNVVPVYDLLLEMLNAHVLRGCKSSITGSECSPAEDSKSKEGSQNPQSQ

SMILES: CC(C)CCc1cc(N(C)CC(C)C)nc(N(C)CC(C)C)n1
- Ki (Estrogen receptor): > 1000 µM
- Ki (Estrogen receptor beta): > 1000 µM

SMILES: CC(C)CCc1cc(N(Cc2ccccc2)C(=O)OC(C)(C)C)nc(NCc2cccc3ccccc23)n1
- Ki (Estrogen receptor): > 1000 µM
- Ki (Estrogen receptor beta): > 1000 µM

SMILES: CC(C)(C)OC(=O)N(Cc1ccccc1)c1cc(CCc2cccc3ccccc23)nc(NCc2cccc3ccccc23)n1
- Ki (Estrogen receptor): > 1000 µM
- Ki (Estrogen receptor beta): > 1000 µM

SMILES: CC(C)CCc1cc(NCc2cccc3ccccc23)nc(NCC(C)C)n1
- Ki (Estrogen receptor beta): > 1000 µM

SMILES: c1ccc(CCc2cc(NCc3ccccc3)nc(NCc3cccc4ccccc34)n2)cc1
- Ki (Estrogen receptor): > 1000 µM
- Ki (Estrogen receptor beta): > 1000 µM

SMILES: CC(C)CCc1cc(N(CC(C)C)C(=O)OC(C)(C)C)nc(NCc2ccccc2)n1
- Ki (Estrogen receptor): > 1000 µM
- Ki (Estrogen receptor beta): > 1000 µM

SMILES: CC(C)CCc1cc(NCC(C)C)nc(NCc2cccc3ccccc23)n1
- Ki (Estrogen receptor beta): > 1000 µM

SMILES: c1ccc(CNc2cc(NCc3ccccc3)nc(NCc3ccccc3)n2)cc1
- Ki (Estrogen receptor): > 1000 µM
- Ki (Estrogen receptor beta): > 1000 µM

SMILES: CCc1cc(NCC(C)C)nc(NCC(C)C)n1
- Ki (Estrogen receptor beta): > 1000 µM

SMILES: CC(C)CNc1nc(CCc2ccccc2)cc(N(Cc2ccccc2)C(=O)OC(C)(C)C)n1
- Ki (Estrogen receptor): > 1000 µM
- Ki (Estrogen receptor beta): > 1000 µM

SMILES: CC(C)CN(C)c1cc(CCc2cccc3ccccc23)nc(N(C)CC(C)C)n1
- Ki (Estrogen receptor): > 1000 µM
- Ki (Estrogen receptor beta): > 1000 µM

SMILES: CC(C)CCc1cc(N(Cc2cccc3ccccc23)C(=O)OC(C)(C)C)nc(NCc2ccccc2)n1
- Ki (Estrogen receptor): > 1000 µM
- Ki (Estrogen receptor beta): > 1000 µM

SMILES: CC(C)CN(C(=O)OC(C)(C)C)c1cc(CCc2ccccc2)nc(NCc2ccccc2)n1
- Ki (Estrogen receptor): > 1000 µM
- Ki (Estrogen receptor beta): > 1000 µM

SMILES: CC(C)CCc1cc(N(Cc2cccc3ccccc23)C(=O)OC(C)(C)C)nc(NCC(C)C)n1
- Ki (Estrogen receptor): > 1000 µM
- Ki (Estrogen receptor beta): > 1000 µM

SMILES: CC(C)CNc1nc(CCc2cccc3ccccc23)cc(N(Cc2ccccc2)C(=O)OC(C)(C)C)n1
- Ki (Estrogen receptor): > 1000 µM
- Ki (Estrogen receptor beta): > 1000 µM

SMILES: CC(C)CSc1cc(CCc2ccccc2)nc(SCC(C)C)n1
- Ki (Estrogen receptor): > 1000 µM
- Ki (Estrogen receptor beta): > 1000 µM

SMILES: CC(C)CCc1nc(NCC(C)C)cc(NCC(C)C)n1
- Ki (Estrogen receptor): > 1000 µM
- Ki (Estrogen receptor beta): > 1000 µM

SMILES: CC(C)CCc1cc(N(CC(C)C)C(=O)OC(C)(C)C)nc(NCc2cccc3ccccc23)n1
- Ki (Estrogen receptor): > 1000 µM
- Ki (Estrogen receptor beta): > 1000 µM

SMILES: CC(C)CCc1cc(NCC(C)C)nc(S(=O)(=O)CC(C)C)n1
- Ki (Estrogen receptor): > 1000 µM
- Ki (Estrogen receptor beta): > 1000 µM

SMILES: CC(C)CN(C(=O)OC(C)(C)C)c1cc(CCc2cccc3ccccc23)nc(NCc2cccc3ccccc23)n1
- Ki (Estrogen receptor): > 1000 µM
- Ki (Estrogen receptor beta): > 1000 µM

SMILES: CC(C)CNc1cc(CCc2cccc3ccccc23)nc(NCc2ccccc2)n1
- Ki (Estrogen receptor): > 1000 µM
- Ki (Estrogen receptor beta): > 1000 µM

SMILES: CC(C)CCc1cc(SCC(C)C)nc(SCC(C)C)n1
- Ki (Estrogen receptor): > 1000 µM
- Ki (Estrogen receptor beta): > 1000 µM

SMILES: CC(C)CNc1nc(/C=C/c2ccccc2)cc(N(Cc2ccccc2)C(=O)OC(C)(C)C)n1
- Ki (Estrogen receptor): > 1000 µM
- Ki (Estrogen receptor beta): 132 µM

SMILES: CC(C)CNc1nc(CCc2cccc3ccccc23)cc(NCc2cccc3ccccc23)n1
- Ki (Estrogen receptor): > 1000 µM
- Ki (Estrogen receptor beta): > 1000 µM

SMILES: CC(C)CNc1cc(SCC(C)C)nc(NCC(C)C)n1
- Ki (Estrogen receptor): > 1000 µM
- Ki (Estrogen receptor beta): > 1000 µM

SMILES: C(=C\c1cc(/C=C/c2ccccc2)nc(NCc2cccc3ccccc23)n1)/c1ccccc1
- Ki (Estrogen receptor): > 1000 µM
- Ki (Estrogen receptor beta): > 1000 µM

SMILES: CC(C)CS(=O)(=O)c1cc(CCc2ccccc2)nc(S(=O)(=O)CC(C)C)n1
- Ki (Estrogen receptor): > 1000 µM
- Ki (Estrogen receptor beta): > 1000 µM

SMILES: CC(C)CCc1cc(S(=O)(=O)Cc2ccccc2)nc(S(=O)(=O)Cc2ccccc2)n1
- Ki (Estrogen receptor): > 1000 µM
- Ki (Estrogen receptor beta): > 1000 µM

SMILES: CC(C)CNc1nc(CCc2cccc3ccccc23)cc(NCc2ccccc2)n1
- Ki (Estrogen receptor): > 1000 µM
- Ki (Estrogen receptor beta): > 1000 µM

SMILES: c1ccc(CNc2nc(CCc3cccc4ccccc34)cc(NCc3cccc4ccccc34)n2)cc1
- Ki (Estrogen receptor): > 1000 µM
- Ki (Estrogen receptor beta): > 1000 µM

SMILES: CC(C)CCc1cc(S(=O)(=O)CC(C)C)nc(S(=O)(=O)CC(C)C)n1
- Ki (Estrogen receptor): > 1000 µM
- Ki (Estrogen receptor beta): > 1000 µM

SMILES: CC(C)CNc1cc(NCC(C)C)ncn1
- Ki (Estrogen receptor): > 1000 µM

SMILES: CC(C)CNc1nc(CCc2ccccc2)cc(N(C)CC(C)C)n1
- Ki (Estrogen receptor beta): > 1000 µM

SMILES: CC(C)CNc1cc(CCc2ccccc2)nc(NCc2ccccc2)n1
- Ki (Estrogen receptor beta): > 1000 µM

SMILES: CC(C)CNc1nc(CCc2cccc3ccccc23)cc(N(C)CC(C)C)n1
- Ki (Estrogen receptor beta): > 1000 µM
